Reference: ChEMBL document CHEMBL1649442, “Genetic determinants of resistance to fusidic acid among clinical bacteremia isolates of Staphylococcus aureus” (2009)
≈ marks a conversion by molar mass, not a printed value.

Tests used:
Assay type in all cases: functional
[1] = system: Staphylococcus aureus; assay: Antimicrobial activity against Staphylococcus aureus isolate 27980 expressing FusB and harboring pUB101 carrying cadX coding sequence by Etest
[2] = system: Staphylococcus aureus; assay: Antimicrobial activity against cadXD coding sequence deficient Staphylococcus aureus isolate 27971 expressing FusB by Etest
Method in brief: (§1)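 Fusidic acid-resistant S. aureus bacteremia clinical isolates, originally from Statens Serum Institut. MIC read by Etest on Mueller-Hinton agar, following the manufacturer's instructions. Liquid cultures grown in LB at 37°C with shaking at 200 rpm. fusB and cadXD presence checked by PCR and sequencing.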

[3] = system: Staphylococcus aureus; assay: Antimicrobial activity against Staphylococcus aureus RN4220 transformed with Staphylococcus aureus isolate 27980 carrying pUB101 expressing cadX coding sequence by Etest
Method in brief: (§2)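 Plasmid DNA was extracted from each clinical bacteremia isolate after overnight growth in LB with 0.5% glycine, using lysostaphin/lysozyme/proteinase K lysis and alkaline lysis. It was electroporated into restriction-negative S. aureus RN4220 (2.3 kV, 25 μF, 100 Ω) and transformants were selected on NYE agar with ampicillin 1 μg/ml at 37°C. Fusidic acid MIC was read by Etest on Mueller-Hinton agar following the manufacturer's instructions.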

[4] = system: Staphylococcus aureus; assay: Antimicrobial activity against cadX coding sequence deficient Staphylococcus aureus isolate 28400 expressing FusC C90T mutant and harboring pMW2 by Etest
[5] = system: Staphylococcus aureus; assay: Antimicrobial activity against Staphylococcus aureus isolate 28416 expressing FusC by Etest
[6] = system: Staphylococcus aureus; assay: Antimicrobial activity against Staphylococcus aureus isolate 28130 expressing FusA Leu461Ser mutant pMW2 carrying cadX coding sequence by Etest
[7] = system: Staphylococcus aureus; assay: Antimicrobial activity against Staphylococcus aureus isolate 28444 expressing FusB and harboring pUB101 carrying cadX coding sequence by Etest
[8] = system: Staphylococcus aureus; assay: Antimicrobial activity against Staphylococcus aureus isolate 27624 expressing FusB and harboring pUB101 carrying cadX coding sequence by Etest
[9] = system: Staphylococcus aureus; assay: Antimicrobial activity against Staphylococcus aureus isolate 28362 expressing FusA Val90Ile mutant by Etest
[10] = system: Staphylococcus aureus; assay: Antimicrobial activity against Staphylococcus aureus isolate 27971 expressing FusB and harboring pUB101 carrying cadX coding sequence by Etest
[11] = system: Staphylococcus aureus; assay: Antimicrobial activity against cadX coding sequence deficient Staphylococcus aureus isolate 27962 expressing FusA Met453Ile mutant and harboring pMW2 by Etest
[12] = system: Staphylococcus aureus; assay: Antimicrobial activity against Staphylococcus aureus RN4220 transformed with Staphylococcus aureus isolate 27624 carrying pUB101 expressing cadX coding sequence by Etest; method in brief: as §2
[13] = system: Staphylococcus aureus; assay: Antimicrobial activity against cadX coding sequence deficient Staphylococcus aureus isolate 28150 expressing FusC and harboring pMW2 by Etest
[14] = system: Staphylococcus aureus; assay: Antimicrobial activity against Staphylococcus aureus RN4220 transformed with Staphylococcus aureus isolate 28332 carrying pUB101 cadX coding sequence by Etest; method in brief: as §2
[15] = system: Staphylococcus aureus; assay: Antimicrobial activity against Staphylococcus aureus isolate 27856 expressing FusB and harboring pUB101 carrying cadX coding sequence by Etest
[16] = system: Staphylococcus aureus; assay: Antimicrobial activity against Staphylococcus aureus isolate 28084 expressing FusC and harboring pMW2 carrying cadX coding sequence by Etest
[17] = system: Staphylococcus aureus; assay: Antimicrobial activity against cadXD coding sequence deficient Staphylococcus aureus isolate 27980 expressing FusB by Etest; method in brief: as §1
[18] = system: Staphylococcus aureus; assay: Antimicrobial activity against Staphylococcus aureus isolate 27657 expressing FusC by Etest
[19] = system: Staphylococcus aureus; assay: Antimicrobial activity against Staphylococcus aureus isolate 28332 expressing FusB and harboring pUB101 carrying cadX coding sequence by Etest
[20] = system: Staphylococcus aureus; assay: Antimicrobial activity against cadXD coding sequence deficient Staphylococcus aureus isolate 27624 expressing FusB by Etest; method in brief: as §1
[21] = system: Staphylococcus aureus; assay: Antimicrobial activity against cadX coding sequence deficient Staphylococcus aureus isolate 27768 expressing FusA Leu461Ser mutant and harboring pMW2 by Etest
[22] = system: Staphylococcus aureus; assay: Antimicrobial activity against cadXD coding sequence deficient Staphylococcus aureus isolate 28332 expressing FusB by Etest; method in brief: as §1
[23] = system: Staphylococcus aureus; assay: Antimicrobial activity against cadXD coding sequence deficient Staphylococcus aureus isolate 28444 expressing FusB by Etest; method in brief: as §1
[24] = system: Staphylococcus aureus; assay: Antimicrobial activity against Staphylococcus aureus RN4220 transformed with Staphylococcus aureus isolate 28444 carrying pUB101 expressing cadX coding sequence by Etest; method in brief: as §2
[25] = system: Staphylococcus aureus; assay: Antimicrobial activity against Staphylococcus aureus RN4220 transformed with Staphylococcus aureus isolate 27856 carrying pUB101 expressing cadX coding sequence by Etest; method in brief: as §2
[26] = system: Staphylococcus aureus; assay: Antimicrobial activity against cadXD coding sequence deficient Staphylococcus aureus isolate 27856 expressing FusB by Etest; method in brief: as §1
[27] = system: Staphylococcus aureus; assay: Antimicrobial activity against cadX coding sequence deficient Staphylococcus aureus isolate 28335 expressing FusC C90T mutant and harboring pMW2 by Etest
[28] = system: Staphylococcus aureus; assay: Antimicrobial activity against cadX coding sequence deficient Staphylococcus aureus isolate 28410 expressing FusC C90T mutant and harboring pMW2 by Etest
[29] = system: Staphylococcus aureus; assay: Antimicrobial activity against Staphylococcus aureus RN4220 transformed with Staphylococcus aureus isolate 27971 carrying pUB101 expressing cadX coding sequence by Etest; method in brief: as §2
[30] = system: Staphylococcus aureus; assay: Antimicrobial activity against cadX coding sequence deficient Staphylococcus aureus isolate 28414 expressing FusC C90T mutant and harboring pMW2 by Etest
[31] = system: Staphylococcus aureus; assay: Antimicrobial activity against Staphylococcus aureus isolate 27731 expressing FusA Ala71Val, Asp189Gly, Pro406Leu mutant and harboring pMW2 carrying cadX coding sequence by Etest
[32] = system: Staphylococcus aureus; assay: Antimicrobial activity against Staphylococcus aureus isolate 27844 expressing FusA Ala376Val, Leu461Phe, Asp463Gly, Ala655Pro mutant and harboring pMW2 carrying cadX coding sequence by Etest

SMILES: CC(=O)O[C@H]1C[C@@]2(C)[C@@H](C[C@@H](O)[C@H]3[C@@]4(C)CC[C@@H](O)[C@@H](C)[C@@H]4CC[C@@]32C)/C1=C(\CCC=C(C)C)C(=O)O [FUSIDIC ACID]
- MIC [1]: 12 µg/mL (≈ 23.2 µM)
- MIC [2]: 0.094 µg/mL (≈ 0.182 µM)
- MIC [3]: 8 µg/mL (≈ 15.5 µM)
- MIC [4]: 6 µg/mL (≈ 11.6 µM)
- MIC [5]: 8 µg/mL (≈ 15.5 µM)
- MIC [6]: 6 µg/mL (≈ 11.6 µM)
- MIC [7]: 12 µg/mL (≈ 23.2 µM)
- MIC [8]: 6 µg/mL (≈ 11.6 µM)
- MIC [9]: 8 µg/mL (≈ 15.5 µM)
- MIC [10]: 8 µg/mL (≈ 15.5 µM)
- MIC [11]: 4 µg/mL (≈ 7.74 µM)
- MIC [12]: 8 µg/mL (≈ 15.5 µM)
- MIC [13]: 8 µg/mL (≈ 15.5 µM)
- MIC [14]: 8 µg/mL (≈ 15.5 µM)
- MIC [15]: 8 µg/mL (≈ 15.5 µM)
- MIC [16]: 12 µg/mL (≈ 23.2 µM)
- MIC [17]: 0.094 µg/mL (≈ 0.182 µM)
- MIC [18]: 8 µg/mL (≈ 15.5 µM)
- MIC [19]: 12 µg/mL (≈ 23.2 µM)
- MIC [20]: 0.094 µg/mL (≈ 0.182 µM)
- MIC [21]: 8 µg/mL (≈ 15.5 µM)
- MIC [22]: 0.125 µg/mL (≈ 0.242 µM)
- MIC [23]: 0.064 µg/mL (≈ 0.124 µM)
- MIC [24]: 8 µg/mL (≈ 15.5 µM)
- MIC [25]: 8 µg/mL (≈ 15.5 µM)
- MIC [26]: 0.094 µg/mL (≈ 0.182 µM)
- MIC [27]: 8 µg/mL (≈ 15.5 µM)
- MIC [28]: 6 µg/mL (≈ 11.6 µM)
- MIC [29]: 8 µg/mL (≈ 15.5 µM)
- MIC [30]: 6 µg/mL (≈ 11.6 µM)
- MIC [31]: 8 µg/mL (≈ 15.5 µM)
- MIC [32]: 256 µg/mL (≈ 495 µM)
